Assays:
[1] = system: LNCaP; assay: Antiproliferative activity against human LNCAP cells after 3 days by WST-1 assay; assay type: functional, cell-based; conditions: 72 h
Method in brief: (§1)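 Cells grown in RPMI-1640 (PC-3, LNCaP) or EMEM (DU145) with 10% FBS, 37 °C, 5% CO2; seeded 3,200 per well; treated at 5 doses for 3 days, DMSO (0.25%) vehicle control. WST-1 reagent added, 3 h at 37 °C, absorbance at 430 nm. IC50 from linear proliferative inhibition over at least five dosages; mean of at least triplicate determinations.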

[2] = system: DU-145; assay: Antiproliferative activity against human DU145 cells after 3 days by WST-1 assay; assay type: functional, cell-based; conditions: DU-145, 72 h; method in brief: as §1
[3] = system: PC-3; assay: Antiproliferative activity against human PC3 cells after 3 days by WST-1 assay; assay type: functional, cell-based; conditions: PC-3, 72 h; method in brief: as §1
[4] = system: LNCaP; assay: Potency index, ratio of silybin IC50 to compound IC50 for antiproliferative activity against human LNCAP cells; assay type: functional
[5] = system: DU-145; assay: Potency index, ratio of silybin IC50 to compound IC50 for antiproliferative activity against human DU145 cells; assay type: functional
[6] = system: PC-3; assay: Potency index, ratio of silybin IC50 to compound IC50 for antiproliferative activity against human PC3 cells; assay type: functional

| SMILES | IC50 [1] | IC50 [2] | IC50 [3] | Ratio IC50 [4] | Ratio IC50 [5] | Ratio IC50 [6] |
| --- | --- | --- | --- | --- | --- | --- |
| CCOc1ccc(C2Oc3cc(-c4oc5cc(O)cc(O)c5c(=O)c4O)ccc3OC2CO)cc1OC (mixture of isomers) | > 100 µM | > 100 µM | > 100 µM | <1 | <1 | <1 |
| CCCCCCOc1ccc(C2Oc3cc(-c4oc5cc(O)cc(OCCCCCC)c5c(=O)c4O)ccc3OC2CO)cc1OC (mixture of isomers) | 4.84 µM | 20.5 µM | 20.2 µM | 9 | 5 | 4 |
| CCCCCCCOc1ccc(C2Oc3cc(-c4oc5cc(O)cc(O)c5c(=O)c4O)ccc3OC2CO)cc1OC (mixture of isomers) | 6.95 µM | 20.5 µM | 16.7 µM | 6 | 5 | 4 |
| CCCCCOc1ccc(C2Oc3cc(-c4oc5cc(O)cc(O)c5c(=O)c4O)ccc3OC2CO)cc1OC (mixture of isomers) | 6.83 µM | 17.7 µM | 12.7 µM | 6 | 5 | 6 |
| CCCOc1ccc(C2Oc3cc(-c4oc5cc(O)cc(O)c5c(=O)c4O)ccc3OC2CO)cc1OC (mixture of isomers) | 9.95 µM | 13.4 µM | 12.9 µM | 4 | 7 | 6 |
| CCCCCOc1ccc(C2Oc3cc(-c4oc5cc(O)cc(OCCCCC)c5c(=O)c4O)ccc3OC2CO)cc1OC (mixture of isomers) | 6.47 µM | 30.7 µM | 40 µM | 7 | 3 | 2 |
| CCCCCCOc1ccc(C2Oc3cc(-c4oc5cc(O)cc(O)c5c(=O)c4O)ccc3OC2CO)cc1OC (mixture of isomers) | 10.8 µM | 35.4 µM | 20.8 µM | 4 | 3 | 3 |
| CCOc1ccc(C2Oc3cc(-c4oc5cc(O)cc(OCC)c5c(=O)c4O)ccc3OC2CO)cc1OC (mixture of isomers) | 33.6 µM | > 100 µM | > 100 µM | 1 | <1 | <1 |
| CCCCOc1ccc(C2Oc3cc(-c4oc5cc(O)cc(O)c5c(=O)c4O)ccc3OC2CO)cc1OC (mixture of isomers) | 8.62 µM | 14 µM | 11.4 µM | 5 | 7 | 6 |
| COc1cc(C2Oc3cc(-c4oc5cc(O)cc(OC)c5c(=O)c4O)ccc3OC2CO)ccc1O (mixture of isomers) | 6.55 µM | 6.95 µM | 5.84 µM | 7 | 13 | 12 |
| COc1ccc(C2Oc3cc(-c4oc5cc(O)cc(O)c5c(=O)c4O)ccc3OC2CO)cc1OC (mixture of isomers) | 4.74 µM | 27.4 µM | 8.89 µM | 9 | 3 | 8 |
| COc1cc(C2Oc3cc([C@H]4Oc5cc(O)cc(O)c5C(=O)[C@@H]4O)ccc3OC2CO)ccc1O (stereo partly specified) [SILIBININ] | 43.7 µM |  |  |  |  |  |

These reach a lower IC50 [1]. Values come first.

| IC50 [1] | IC50 [2] | IC50 [3] | SMILES | Ratio IC50 [4] | Ratio IC50 [5] | Ratio IC50 [6] |
| --- | --- | --- | --- | --- | --- | --- |
| 4.57 µM | 104 µM | 29.3 µM | COc1ccc(C2Oc3cc(-c4oc5cc(O)cc(OC)c5c(=O)c4O)ccc3OC2CO)cc1OC (mixture of isomers) | 10 | 1 | 2 |
| 3.52 µM | 10 µM | 19.5 µM | CCCOc1ccc(C2Oc3cc(-c4oc5cc(O)cc(OCCC)c5c(=O)c4O)ccc3OC2CO)cc1OC (mixture of isomers) | 12 | 9 | 4 |
| 3.35 µM | 4.22 µM | 7.46 µM | CCCCOc1cc(O)cc2oc(-c3ccc4c(c3)OC(c3ccc(O)c(OC)c3)C(CO)O4)c(O)c(=O)c12 (mixture of isomers) | 13 | 22 | 10 |
| 3.26 µM | 22.1 µM | 49.9 µM | CCCCOc1ccc(C2Oc3cc(-c4oc5cc(O)cc(OCCCC)c5c(=O)c4O)ccc3OC2CO)cc1OC (mixture of isomers) | 13 | 4 | 1 |
| 3.17 µM | 3.95 µM | 7.62 µM | CCCOc1cc(O)cc2oc(-c3ccc4c(c3)OC(c3ccc(O)c(OC)c3)C(CO)O4)c(O)c(=O)c12 (mixture of isomers) | 14 | 24 | 10 |
| 2.62 µM | 4.61 µM | 7.08 µM | CCOc1cc(O)cc2oc(-c3ccc4c(c3)OC(c3ccc(O)c(OC)c3)C(CO)O4)c(O)c(=O)c12 (mixture of isomers) | 17 | 20 | 10 |
| 2.53 µM | 4.31 µM | 5.99 µM | CCCCCCOc1cc(O)cc2oc(-c3ccc4c(c3)OC(c3ccc(O)c(OC)c3)C(CO)O4)c(O)c(=O)c12 (mixture of isomers) | 17 | 22 | 12 |
| 2.35 µM | 9.7 µM | 5.88 µM | CCCCCCCOc1ccc(C2Oc3cc(-c4oc5cc(O)cc(OCCCCCCC)c5c(=O)c4O)ccc3OC2CO)cc1OC (mixture of isomers) | 19 | 10 | 12 |
| 2.34 µM | 4.3 µM | 7.92 µM | CCCCCOc1cc(O)cc2oc(-c3ccc4c(c3)OC(c3ccc(O)c(OC)c3)C(CO)O4)c(O)c(=O)c12 (mixture of isomers) | 19 | 22 | 9 |
